What was measured:
[1] = test system: Hepatitis C virus; assay: Antiviral activity against Hepatitis C virus genotype 1b infected in human HuH7 cells assessed as inhibition of subgenomic replicon RNA replication after 72 hrs by luciferase reporter assay; assay type: functional, cell-based, Hepacivirus hominis; settings: Huh-7, 72 h
[2] = Inhibition of N-terminal His6-tagged Hepatitis C virus genotype 1b isolate Con1 NS5B RNA-dependent RNA polymerase activity by plate reader analysis
[3] = Cytotoxicity against human HuH7 cells by MTT assay; assay type: cell-based, Huh-7
In short: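 Huh-7-derived HCV replicon cell lines were used, with MTT as the vital dye read-out.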

[4] = test system: Hepatitis C virus; assay: Antiviral activity against Hepatitis C virus assessed as inhibition of subgenomic replicon RNA replication; assay type: functional, organism-based, Hepacivirus hominis

Structure (SMILES)	EC50 [1] [µM]	IC50 [2] [µM]	EC50 [4] [µM]	CC50 [3] [µM]
C[C@@]1(O)[C@H](O)[C@@H](CO)O[C@H]1c1cnn2c(N)ncnc12	> 100	33	–	> 100
C[C@@]1(O)[C@H](O)[C@@H](CO)O[C@H]1n1ccc2c(O)nc(N)nc21	–	–	> 50	–
C[C@@]1(O)[C@H](O)[C@@H](CO)O[C@H]1c1ccc2c(=O)[nH]c(N)nn12	> 100	0.21	–	> 100
C[C@@]1(O)[C@H](O)[C@@H](CO)O[C@H]1c1cnc2c(N)ncnn12	1.3	0.55	–	34

Further lines, with some results ahead:

EC50 [1] [µM]	IC50 [2] [µM]	EC50 [4] [µM]	Structure (SMILES)	CC50 [3] [µM]
–	–	2	C[C@@]1(O)[C@H](O)[C@@H](CO)O[C@H]1n1cnc2c(=O)[nH]c(N)nc21 [2'-B-METHYL-GUANOSINE]	–
> 100	0.31	–	C[C@@]1(O)[C@H](O)[C@@H](CO)O[C@H]1c1cnc2c(=O)[nH]c(N)nn12	> 100

From ChEMBL document CHEMBL3286396, “Discovery and Synthesis of C-Nucleosides as Potential New Anti-HCV Agents” (ACS Med Chem Lett, 2014)
